Results as given in ChEMBL document CHEMBL2069229, “Terpenylated coumarins as SIRT1 activators isolated from Ailanthus altissima” (J Nat Prod, 2012).
Active and inactive are the calls of the source. The rule behind the calls is not given here.

Legend:
[1] = target: T1, NAD-dependent protein deacetylase sirtuin-1 (Homo sapiens) (UniProt Q96EB6); assay: Activation of SIRT1 expressed in HEK293 cells assessed as increase in enzyme deacetylation activity at 10 uM using acetylated p53 substrate and NAD+ by bioluminescence assay; format: cell-based
T1 sequence (whole entry): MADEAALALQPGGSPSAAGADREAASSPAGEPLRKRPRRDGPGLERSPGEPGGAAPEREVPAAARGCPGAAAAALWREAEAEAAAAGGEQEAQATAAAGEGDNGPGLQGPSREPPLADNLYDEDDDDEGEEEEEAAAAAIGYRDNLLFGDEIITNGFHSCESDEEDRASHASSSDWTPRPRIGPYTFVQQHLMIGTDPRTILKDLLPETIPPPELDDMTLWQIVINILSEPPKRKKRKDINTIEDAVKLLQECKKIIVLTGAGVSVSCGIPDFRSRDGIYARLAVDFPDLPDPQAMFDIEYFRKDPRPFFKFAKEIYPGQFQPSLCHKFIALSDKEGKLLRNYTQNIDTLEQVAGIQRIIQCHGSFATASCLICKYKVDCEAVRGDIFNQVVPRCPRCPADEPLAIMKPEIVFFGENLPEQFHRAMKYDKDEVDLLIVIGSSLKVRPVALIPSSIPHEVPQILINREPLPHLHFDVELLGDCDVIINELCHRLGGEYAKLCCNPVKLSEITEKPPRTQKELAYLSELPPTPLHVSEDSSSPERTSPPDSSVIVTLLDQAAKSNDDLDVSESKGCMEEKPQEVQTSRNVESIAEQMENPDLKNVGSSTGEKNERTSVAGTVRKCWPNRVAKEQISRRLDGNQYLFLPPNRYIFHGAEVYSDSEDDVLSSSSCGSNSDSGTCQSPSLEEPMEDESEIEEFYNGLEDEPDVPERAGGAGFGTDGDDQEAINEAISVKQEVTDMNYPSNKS
How it was run: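 Enzyme–compound premix 10 min, then substrate/NAD+ added and run 2 h. Quenched with LDH reagent containing nicotinamide for 1 h. Read by luciferase/FMN-oxidoreductase/decanal luminescence within 15 min. DMSO reaction as positive control, no-enzyme as blank.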

[2] = target: T1, NAD-dependent protein deacetylase sirtuin-1 (Homo sapiens); assay: Activation of SIRT1 expressed in HEK293 cells assessed as reduction in p53 transcriptional activity at 10 uM incubated for 12 hrs by luciferase reporter gene assay; format: cell-based
How it was run: (§1)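 HEK293 cells in DMEM with 10% FBS, plated at 10^5 cells/well. After 24 h, PEI-transfected with PG13-luc (wt p53 sites), myc-p53, flag-SIRT1 and RSV-β-gal. Treated 24 h post-transfection for 12 h. Luciferase normalized to internal control. Triplicate experiments, mean ± SD.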

[3] = target: T1, NAD-dependent protein deacetylase sirtuin-1 (Homo sapiens); assay: Activation of SIRT1 expressed in HEK293 cells assessed as increase in enzyme deacetylation activity pre-incubated for 10 mins before addition of acetylated p53 peptide substrate and NAD+ by NAD+/NADH assay; format: cell-based
How it was run: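 Cell-free SIRT1 (0.1 U/mL) with 10 μM NAD+ and 20 μM Ac-p53 peptide in Tris/Cl pH 8.0, NaCl, KCl, MgCl2, BSA buffer. Enzyme–compound premix 10 min at room temperature, then 6 h at ambient temperature. Stopped with NAD/NADH recycling enzyme mix containing 1 mM nicotinamide; absorbance read after 2 h. DMSO and no-enzyme controls.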

[4] = target: T1, NAD-dependent protein deacetylase sirtuin-1 (Homo sapiens); assay: Activation of SIRT1 expressed in HEK293 cells assessed as reduction in p53 transcriptional activity incubated for 12 hrs by luciferase reporter gene assay; format: cell-based; how it was run: as §1
[5] = target: T1, NAD-dependent protein deacetylase sirtuin-1 (Homo sapiens); assay: Activation of SIRT1 expressed in HEK293 cells assessed as increase in NAD to NADH ratio at 20 uM after 12 hrs by NAD+/NADH assay

| Activity [1] | Activity [2] | Activity [3] | Activity [4] | Activity [5] [%] | Structure (SMILES) |
| --- | --- | --- | --- | --- | --- |
| Active | Active | Dose-dependent effect | Dose-dependent effect | > 50 | COc1cc2ccc(=O)oc2c(OC)c1OC/C=C(\C)CCC=C(C)C |
| Active | Active | Dose-dependent effect | Dose-dependent effect | > 50 | COc1cc2ccc(=O)oc2c(OC)c1OC[C@@H](O)[C@](C)(O)CCC=C(C)C |
| Active | Active | Dose-dependent effect | Dose-dependent effect | > 50 | COc1cc2ccc(=O)oc2c(OC)c1OC[C@H](O)[C@@H](C)[C@@H]1O[C@H]1C=C(C)C |
| Active | Active | Dose-dependent effect | Dose-dependent effect | > 50 | COc1cc2ccc(=O)oc2c(OC)c1OC[C@@H](O)[C@](C)(O)CC[C@H]1OC1(C)C |
